Experimental data published in ChEMBL document CHEMBL1151705, “Novel azalides derived from 16-membered macrolides. Part II: Isolation of the linear 9-formylcarboxylic acid and its sequential macrocyclization with an amino alcohol or an azidoamine” (2008).
Converted amounts (≈) assume the structure as drawn.

What was measured:
Format in all cases: functional
[1] = test system: Streptococcus pneumoniae; experiment: Antimicrobial activity against Streptococcus pneumoniae 10 expressing mefA after 20 hrs by agar dilution method
How it was run: (§1)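 Streptococci, H. influenzae and M. catarrhalis were precultured on blood agar plates. Suspensions of about 10⁶ CFU/ml were inoculated onto sensitivity disk agar supplemented with 5% horse blood and incubated at 37 °C for 20 h. MIC was read as the lowest drug concentration with no visible growth.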

[2] = test system: Streptococcus pneumoniae; experiment: Antimicrobial activity against drug-susceptible Streptococcus pneumoniae DP1 Type1 after 20 hrs by agar dilution method; conditions: Streptococcus pneumoniae, 20 h; read-out: MIC; how it was run: as §1
[3] = test system: Staphylococcus aureus; experiment: Antimicrobial activity against drug-susceptible Staphylococcus aureus 209P JC-1 after 20 hrs by agar dilution method; conditions: Staphylococcus aureus, 209P, 20 h; read-out: MIC
How it was run: (§2)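 Agar dilution MIC. S. aureus seed culture was grown in sensitivity test broth. Cell suspension (about 10⁶ CFU/ml) was inoculated onto sensitivity disk agar with 5% horse blood and incubated at 37 °C for 20 h. MIC was the lowest drug concentration that prevented visible growth.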

[4] = test system: Streptococcus pneumoniae; experiment: Antimicrobial activity against Streptococcus pneumoniae 6 constitutively expressing ermB after 20 hrs by agar dilution method; conditions: Streptococcus pneumoniae, 20 h; read-out: MIC; how it was run: as §1
[5] = test system: Streptococcus pneumoniae; experiment: Antimicrobial activity against Streptococcus pneumoniae 8 expressing inducible ermB after 20 hrs by agar dilution method; how it was run: as §1
[6] = test system: Streptococcus pneumoniae; experiment: Antimicrobial activity against drug-susceptible Streptococcus pneumoniae 3 after 20 hrs by agar dilution method; conditions: Streptococcus pneumoniae, 20 h; read-out: MIC; how it was run: as §1
[7] = test system: Staphylococcus aureus; experiment: Antimicrobial activity against Staphylococcus aureus 4 constitutively expressing ermA after 20 hrs by agar dilution method; how it was run: as §2
[8] = test system: Streptococcus pneumoniae; experiment: Antimicrobial activity against drug-susceptible Streptococcus pneumoniae 2 after 20 hrs by agar dilution method; conditions: Streptococcus pneumoniae, 20 h; read-out: MIC; how it was run: as §1
[9] = test system: Moraxella catarrhalis; experiment: Antimicrobial activity against drug-susceptible Moraxella catarrhalis 2 after 20 hrs by agar dilution method; conditions: Moraxella catarrhalis, 20 h; read-out: MIC; how it was run: as §1
[10] = test system: Streptococcus pneumoniae; experiment: Antimicrobial activity against Streptococcus pneumoniae 5 constitutively expressing ermB/mefA after 20 hrs by agar dilution method; conditions: Streptococcus pneumoniae, 20 h; read-out: MIC; how it was run: as §1
[11] = test system: Haemophilus influenzae; experiment: Antimicrobial activity against drug-susceptible Haemophilus influenzae 4 after 20 hrs by agar dilution method; how it was run: as §1
[12] = test system: Haemophilus influenzae; experiment: Antimicrobial activity against drug-susceptible Haemophilus influenzae 3 after 20 hrs by agar dilution method; conditions: Haemophilus influenzae, 20 h; read-out: MIC; how it was run: as §1
[13] = test system: Streptococcus pneumoniae; experiment: Antimicrobial activity against Streptococcus pneumoniae 7 expressing inducible ermB after 20 hrs by agar dilution method; how it was run: as §1
[14] = test system: Streptococcus pyogenes; experiment: Antimicrobial activity against Streptococcus pyogenes 3 expressing mefA after 20 hrs by agar dilution method; how it was run: as §1
[15] = test system: Staphylococcus aureus; experiment: Antimicrobial activity against drug-susceptible Staphylococcus aureus 2 after 20 hrs by agar dilution method; conditions: Staphylococcus aureus, 20 h; read-out: MIC; how it was run: as §2
[16] = test system: Staphylococcus aureus; experiment: Antimicrobial activity against Staphylococcus aureus 5 expressing inducible ermB after 20 hrs by agar dilution method; conditions: Staphylococcus aureus, 20 h; read-out: MIC; how it was run: as §2
[17] = test system: Staphylococcus aureus; experiment: Antimicrobial activity against drug-susceptible Staphylococcus aureus 3 after 20 hrs by agar dilution method; conditions: Staphylococcus aureus, 20 h; read-out: MIC; how it was run: as §2
[18] = test system: Streptococcus pneumoniae; experiment: Antimicrobial activity against Streptococcus pneumoniae 9 expressing mefA after 20 hrs by agar dilution method; how it was run: as §1
[19] = test system: Streptococcus pyogenes; experiment: Antimicrobial activity against Streptococcus pyogenes 2 constitutively expressing ermB after 20 hrs by agar dilution method; how it was run: as §1
[20] = test system: Streptococcus pyogenes; experiment: Antimicrobial activity against drug-susceptible Streptococcus pyogenes 1 after 20 hrs by agar dilution method; how it was run: as §1
[21] = test system: Haemophilus influenzae; experiment: Antimicrobial activity against drug-susceptible Haemophilus influenzae 1 after 20 hrs by agar dilution method; conditions: Haemophilus influenzae, 20 h; read-out: MIC; how it was run: as §1
[22] = test system: Haemophilus influenzae; experiment: Antimicrobial activity against drug-susceptible Haemophilus influenzae 2 after 20 hrs by agar dilution method; conditions: Haemophilus influenzae, 20 h; read-out: MIC; how it was run: as §1
[23] = test system: Streptococcus pneumoniae; experiment: Antimicrobial activity against Streptococcus pneumoniae 4 constitutively expressing ermB after 20 hrs by agar dilution method; conditions: Streptococcus pneumoniae, 20 h; read-out: MIC; how it was run: as §1
[24] = test system: Moraxella catarrhalis; experiment: Antimicrobial activity against drug-susceptible Moraxella catarrhalis 1 after 20 hrs by agar dilution method; conditions: Moraxella catarrhalis, 20 h; read-out: MIC; how it was run: as §1
[25] = test system: Staphylococcus aureus; experiment: Antimicrobial activity against Staphylococcus aureus 6 expressing inducible ermB after 20 hrs by agar dilution method; how it was run: as §2
[26] = Streptococcus pneumoniae, 20 h, read-out: MIC
[27] = Haemophilus influenzae, 20 h, read-out: MIC
[28] = Streptococcus pyogenes, 20 h, read-out: MIC

MIC [1, 26]	MIC [2]	MIC [3]	MIC [4]	MIC [5, 26]	MIC [6]	MIC [7]	MIC [8]	MIC [9]	MIC [10]	MIC [12]	MIC [15]	MIC [16]	MIC [17]	MIC [19]	MIC [21]	MIC [22]	MIC [23]	MIC [24]	MIC [25]	SMILES	other results
0.06 µg/mL (≈ 0.0607 µM)	0.03 µg/mL (≈ 0.0304 µM)	0.25 µg/mL (≈ 0.253 µM)	> 128 µg/mL	32 µg/mL (≈ 32.4 µM)	0.06 µg/mL (≈ 0.0607 µM)	> 128 µg/mL	0.06 µg/mL (≈ 0.0607 µM)	2 µg/mL (≈ 2.02 µM)	> 128 µg/mL	8 µg/mL (≈ 8.1 µM)	0.5 µg/mL (≈ 0.506 µM)	0.25 µg/mL (≈ 0.253 µM)	0.25 µg/mL (≈ 0.253 µM)	> 128 µg/mL	64 µg/mL (≈ 64.8 µM)	4 µg/mL (≈ 4.05 µM)	> 128 µg/mL	2 µg/mL (≈ 2.02 µM)	0.5 µg/mL (≈ 0.506 µM)	CCOC(=O)[C@H]1[C@H](C)O[C@@H](O[C@H]2[C@H](N(C)C)[C@@H](O)[C@H](O[C@H]3[C@@H](CC=O)C[C@@H](C)[C@@H](O)CN(C)CCC[C@@H](CCCc4ccnc5ccccc45)OC(=O)C[C@@H](OC(=O)CC)[C@@H]3OC)O[C@@H]2C)C[C@@]1(C)O	MIC [11, 27]: 8 µg/mL (≈ 8.1 µM); MIC [13, 26]: 32 µg/mL (≈ 32.4 µM); MIC [14, 28]: 0.5 µg/mL (≈ 0.506 µM); MIC [18, 26]: 0.06 µg/mL (≈ 0.0607 µM); MIC [20, 28]: 0.13 µg/mL (≈ 0.132 µM)
0.06 µg/mL (≈ 0.0608 µM)	0.03 µg/mL (≈ 0.0304 µM)	0.25 µg/mL (≈ 0.253 µM)	> 128 µg/mL	4 µg/mL (≈ 4.06 µM)	0.015 µg/mL (≈ 0.0152 µM)	> 128 µg/mL	0.06 µg/mL (≈ 0.0608 µM)	1 µg/mL (≈ 1.01 µM)	> 128 µg/mL	8 µg/mL (≈ 8.11 µM)	1 µg/mL (≈ 1.01 µM)	0.25 µg/mL (≈ 0.253 µM)	0.25 µg/mL (≈ 0.253 µM)	> 128 µg/mL	32 µg/mL (≈ 32.4 µM)	2 µg/mL (≈ 2.03 µM)	> 128 µg/mL	1 µg/mL (≈ 1.01 µM)	0.5 µg/mL (≈ 0.507 µM)	CCOC(=O)[C@H]1[C@H](C)O[C@@H](O[C@H]2[C@H](N(C)C)[C@@H](O)[C@H](O[C@H]3[C@@H](CC=O)C[C@@H](C)[C@@H](O)CN(C)CCC[C@H](C/C=C/c4ccnc5ccccc45)OC(=O)C[C@@H](OC(=O)CC)[C@@H]3OC)O[C@@H]2C)C[C@@]1(C)O	MIC [11, 27]: 8 µg/mL (≈ 8.11 µM); MIC [13, 26]: 8 µg/mL (≈ 8.11 µM); MIC [14, 28]: 0.5 µg/mL (≈ 0.507 µM); MIC [18, 26]: 0.06 µg/mL (≈ 0.0608 µM); MIC [20, 28]: 0.13 µg/mL (≈ 0.132 µM)
–	< 0.008 µg/mL	0.13 µg/mL (≈ 0.132 µM)	128 µg/mL (≈ 130 µM)	–	0.015 µg/mL (≈ 0.0152 µM)	> 128 µg/mL	0.03 µg/mL (≈ 0.0304 µM)	1 µg/mL (≈ 1.01 µM)	128 µg/mL (≈ 130 µM)	8 µg/mL (≈ 8.11 µM)	0.25 µg/mL (≈ 0.253 µM)	0.13 µg/mL (≈ 0.132 µM)	0.13 µg/mL (≈ 0.132 µM)	> 128 µg/mL	32 µg/mL (≈ 32.4 µM)	2 µg/mL (≈ 2.03 µM)	128 µg/mL (≈ 130 µM)	1 µg/mL (≈ 1.01 µM)	0.25 µg/mL (≈ 0.253 µM)	CCOC(=O)[C@H]1[C@H](C)O[C@@H](O[C@H]2[C@H](N(C)C)[C@@H](O)[C@H](O[C@H]3[C@@H](CC=O)C[C@@H](C)[C@@H](O)CN(C)CC(/C=C/Cc4cnc5ccccc5c4)CCOC(=O)C[C@@H](OC(=O)CC)[C@@H]3OC)O[C@@H]2C)C[C@@]1(C)O (stereo in doubt; form 1)	MIC [1]: 0.015 µg/mL (≈ 0.0152 µM); MIC [5]: 1 µg/mL (≈ 1.01 µM); MIC [11]: 4 µg/mL (≈ 4.06 µM); MIC [13]: 1 µg/mL (≈ 1.01 µM); MIC [14]: 0.13 µg/mL (≈ 0.132 µM); MIC [18]: 0.015 µg/mL (≈ 0.0152 µM); MIC [20]: 0.03 µg/mL (≈ 0.0304 µM)
